# Assay outcomes as filed in PubChem BioAssay.
# Apaf1 inhib = inhibitors of human Apaf-1 apoptosome, primary screen, biochemical, DEVD-Rh110 fluorescence, uHTS; Apoptotic protease-activating factor 1 (Homo sapiens), O14727; reconstituted apoptosome caspase-3 activity; inhibition, % at 20 µM; 0.71% of 330,000 active; AID 489030, 2010; active means inhibition of at least 40% at 20 µM;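 further: plate controls were DMSO wells for no effect and DEVD-CHO caspase inhibitor wells for full effect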
#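 System: Apoptosome proteins | Medium: Hepes pH 7.5 with detergent and BSA | Also added: Cytochrome c trigger plus (Z-DEVD)2-Rh110 caspase-3 substrate | Incubation: 30 min compound preincubation, 50 min activation, room temperature | Detection: Rhodamine 110 fluorescence at Ex 480/Em 540 nm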
# SENP7 block = SENP7 protease inhibitors, primary screen, biochemical, luminescence, uHTS | recombinant SENP7, Z-RLRGG-aminoluciferin luminescence, 40 min | inhibition, % at 5 µM | 1.5% of 330,000 active;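 active means inhibition above about 50% at the single test dose, limit read from the data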;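 further: plate controls were DMSO with enzyme for no effect and no enzyme buffer wells for full effect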
# Target sequence (Q9BQF6 706-1050 limits assumed): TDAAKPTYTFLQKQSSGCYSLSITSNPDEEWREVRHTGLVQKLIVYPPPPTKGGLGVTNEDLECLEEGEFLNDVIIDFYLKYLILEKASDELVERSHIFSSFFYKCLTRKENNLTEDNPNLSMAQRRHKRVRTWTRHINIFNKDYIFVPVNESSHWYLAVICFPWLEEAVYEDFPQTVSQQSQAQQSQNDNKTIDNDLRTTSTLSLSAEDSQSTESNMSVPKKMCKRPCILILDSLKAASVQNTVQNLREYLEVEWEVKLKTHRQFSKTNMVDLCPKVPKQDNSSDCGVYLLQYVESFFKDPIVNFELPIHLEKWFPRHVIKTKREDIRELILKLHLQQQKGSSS
# SENP8 block-1 = human SENP8 protease inhibitors, primary screen, biochemical, fluorescence, Nedd8 protein substrate, uHTS; Sentrin-specific protease 8 (Homo sapiens), Q96LD8; recombinant SENP8; inhibition, % at 20 µM; 0.64% of 360,000 active; in the data active means inhibition mostly above about 40%, no sharp cut-off; inactive means mostly below about 27%
# SENP6 inh = SENP6 protease inhibitors, primary screen, biochemical, luminescence, uHTS; 1.8% of 330,000 active; inhibition, % at 10 µM; Recombinant SENP6 catalytic domain, aminoluciferin luminescence;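 active means inhibition above about 50% at the single tested dose, limit read from the data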;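 further: plate controls were DMSO wells with enzyme for no effect and DMSO wells lacking enzyme for full effect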
# UBC13 inh = UBC13 polyubiquitin chain formation inhibitors, primary screen, biochemical, TR-FRET, uHTS; inhibition, % at 20 µM; 0.47% of 330,000 active; in the data active means inhibition above about 45%, passing the limit was not always enough
# SENP8 block-2 = SENP8 protease inhibitors, primary screen, biochemical, luminescence. Sentrin-specific protease 8 (Homo sapiens), Q96LD8. purified SENP8, Z-RLRGG-aminoluciferin cleavage. inhibition, % at 10 µM. 1.2% of 330,000 active; in the data active means inhibition above about 50%
# SENP8 conf = SENP8 protease inhibitors, retest, confirmation, biochemical, luminescence, single concentration; shares compounds with SENP7 block; Recombinant SENP8, Z-RLRGG-aminoluciferin luminescence, 60 min; inhibition, % at 12.5 µM; 40% of 6,200 active; AID 488912, 2010;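 active means mean inhibition across replicates above about 50%, limit read from the data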
# SENP6 confirm = SENP6 protease inhibitors, confirmation, biochemical, luminescence, single concentration; shares compounds with SENP7 block; recombinant SENP6, Z-RLRGG-aminoluciferin luminescence; inhibition, % at 12.5 µM; 58% of 6,200 active; AID 488915, 2010
# SENP7 confirm = SENP7 protease inhibitors, retest, confirmation, biochemical, luminescence, single concentration; shares compounds with SENP7 block; recombinant SENP7, Z-RLRGG-aminoluciferin luminescence, 40 min; inhibition, % at 12.5 µM; 69% of 6,200 active; AID 488917, 2010
# Casp3 select = caspase-3 protease inhibitors, confirmation, selectivity assay for SENP inhibitor project, biochemical, single concentration. shares compounds with SENP7 block. purified caspase-3, Z-DEVD-aminoluciferin luminescence, 60 min. inhibition, % at 12.5 µM. 60% of 6,200 active. AID 488918, 2010;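 active means mean inhibition above about 50%, limit read from the data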;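 further: plate controls were enzyme with DMSO for no effect and wells without caspase-3 for full effect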
# Target sequence (P42574 28-227 limits assumed): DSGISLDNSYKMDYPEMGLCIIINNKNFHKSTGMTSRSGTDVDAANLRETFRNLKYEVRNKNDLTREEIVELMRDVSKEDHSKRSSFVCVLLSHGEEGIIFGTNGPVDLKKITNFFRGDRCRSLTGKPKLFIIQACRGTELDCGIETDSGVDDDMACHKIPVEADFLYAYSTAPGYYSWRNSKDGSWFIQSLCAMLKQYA
# SENP luc ctr = counter-screen for SENP inhibitors: luminescence interference. Pre-incubated SENP8/Z-RLRGG-aminoluciferin, luciferase luminescence interference. 39% of 6,200 active. inhibition, % at 12.5 µM. shares compounds with SENP7 block;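 active means mean inhibition above about 50% when retested at one dose, limit read from the data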;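 further: plate controls were DMSO wells with completed reaction for no effect and substrate without enzyme for full effect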
# Apaf-1 inh conf = Apaf-1 inhibitors, single-dose retest, confirmation, biochemical, fluorescence, DEVD-Rh110, 20 µM; AID 504614, 2011; 25% of 1,800 active; inhibition, % at 20 µM; shares compounds with Apaf1 inhib; reconstituted apoptosome, caspase-3 DEVD-Rh110 fluorescence;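 active means mean inhibition of at least 40% at 20 µM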;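 further: plate controls were DMSO wells for no effect and DEVD-CHO caspase inhibitor control wells for full effect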
# Rh110 quench = Rh110 fluorescence interference by putative Apaf-1 inhibitors, confirmation, artefact control for Apaf-1 inhibitor project, biochemical, 20 µM; shares compounds with Apaf1 inhib; quenched caspase reaction; activation (fluorescence interference), % at 20 µM; 1,800 tested, under 10 active;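 active means signal rise of 40% or more at 20 µM, treated as a fluorescence artifact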
# Fluor interf inh = fluorescence interference of Apaf-1 inhibitor hits, dose response, artefact control for Apaf-1 inhibitor project; fluorescence interference counterscreen, Apaf-1 assay format; 460 tested, under 10 active; shares compounds with Apaf1 inhib; IC50, µM; call rule not given here
# An asterisk follows results filed as active; i = inactive; x = no result shown. In the library only some 3% were active in any assay of this set; here they are far more common.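 How the source made its calls, unless noted: active means mean inhibition above about 50% in the one-dose retest (limit read from the data); inactive means the rest.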
SMILES,Apaf1 inhib,SENP7 block,SENP8 block-1,SENP6 inh,UBC13 inh,SENP8 block-2,SENP8 conf,SENP6 confirm,SENP7 confirm,Casp3 select,SENP luc ctr,Apaf-1 inh conf,Rh110 quench,Fluor interf inh
CCCCn1c(NC(=O)c2ccccc2Cl)c(C#N)c2nc3ccccc3nc21,93*,70*,-302,96*,-23,94*,76*,90*,78*,2,12,59*,-1,>100
CC1(C)Cc2cccc(OCC(=O)N3CCN(c4ccc(F)cc4)CC3)c2O1,1,-2,27,0,5,12,x,x,x,x,x,x,x,x
O=C(CC1Nc2cccc3cccc(c23)NC1=O)Nc1ccc(F)cc1 (centres undefined),96*,43,-68,87*,-52,60*,-13,-6,-10,2,-1,20,7,x
COc1ccc(-n2c(=O)c3ccccc3n(CC(=O)NCC3CCCO3)c2=O)cc1 (centres undefined),0,7,-2,-13,0,-4,x,x,x,x,x,x,x,x
Cc1ccc(C(=O)Oc2oc(-c3ccccc3)nc2C=Nc2ccc(N(C)C)cc2)cc1,12,-15,3,-19,-13,-13,x,x,x,x,x,x,x,x
COC(=O)[C@@]12C[C@@H](CC(=O)NCc3cccc(C(F)(F)F)c3)C(=O)N(Cc3cccc4ccccc34)C1=CCC(C)(C)C2,x,x,31,x,x,x,x,x,x,x,x,x,x,x
COC(=O)CSc1nc2ccccc2o1,3,4,8,-5,-6,2,x,x,x,x,x,x,x,x
CCn1cc(C(=O)Nc2ccc(C)cc2[N+](=O)[O-])c(C)n1,1,13,14,-11,-3,-10,x,x,x,x,x,x,x,x
O=C1CCN2C=Nc3cccc4ccc1c2c34,43*,39,i,69*,-36,59*,-25,17,6,-5,-5,28,2,x
Cc1ccc(C(=O)N/C(=C\c2ccc(-c3ccccc3[N+](=O)[O-])o2)C(=O)NCCCN(C)C)cc1,56*,15,-6,50*,-14,26,13,35,13,2,0,46*,-4,>100
CNc1sc(C(=O)c2ccccc2F)c(N)c1-c1nc2ccccc2s1,-3,0,-13,33,-2,10,x,x,x,x,x,x,x,x
C/C(=N\NC(=O)CNc1cccc2ccccc12)c1ccccc1,83*,19,-351,73*,1,54*,0,4,10,1,0,15,8,x
N#CCC(=O)Nc1ccc(C(=O)OCC(=O)Nc2ccc3ccccc3c2)cc1,-16,5,-44,-10,-25,6,x,x,x,x,x,x,x,x
COC(=O)c1sc(NC(=O)COc2ccc(C)cc2)nc1C,0,4,7,0,4,1,x,x,x,x,x,x,x,x
O=c1cc(C(F)(F)F)nc(SC/C=C/c2ccccc2)[nH]1,5,3,3,0,-4,-10,x,x,x,x,x,x,x,x
S=C(Nc1ccc2nsnc2c1)N1CCCC1,98*,54*,-52,83*,-27,57*,6,28,24,70*,67*,8,0,x
O=C1C(Cl)=C(N2CCC(C(=O)O)CC2)C(=O)c2ccccc21,75*,39,-30,63*,-59,28,56*,71*,15,-1,-4,53*,2,>100
COc1ccc(NC(=O)N2CCCc3ccccc32)cc1,-13,9,14,2,4,2,x,x,x,x,x,x,x,x
Cc1ccc(C(=O)N/N=C/c2ccc(-c3ccccc3[N+](=O)[O-])o2)cn1,75*,30,2,65*,-39,36,-24,-8,-8,-5,-8,30,5,x
O=C1/C(=C\c2ccc(-c3ccccc3[N+](=O)[O-])o2)C(c2ccccc2)=NN1c1ccccc1,44*,11,36,58*,-39,4,-18,-7,-7,-10,-6,23,-9,x
CC(C)=CCC/C(C)=C/CC/C(C)=C/CC/C(C)=C/CC1=C(C)C(=O)c2ccccc2C1=O,26,5,-20,13,-27,9,x,x,x,x,x,x,x,x
COc1cccc(NC(=O)c2cccc(C(=O)Nc3cccc(OC)c3)c2)c1,2,5,5,16,2,4,x,x,x,x,x,x,x,x
CC(=O)NS(=O)(=O)c1ccc(NC(=O)c2ccccn2)cc1,-17,2,12,-15,14,2,x,x,x,x,x,x,x,x
CC1CCCC(NC(=O)COC(=O)c2ccc([N+](=O)[O-])s2)C1C (centres undefined),41*,32,34,65*,-8,63*,9,51*,4,-2,-11,31,5,x
COc1cc(/C=N/NS(=O)(=O)c2ccc(C)c([N+](=O)[O-])c2)ccc1O,-5,3,11,12,-15,4,x,x,x,x,x,x,x,x
CCC(COC)Oc1cc(NCc2ccccc2)c2ncn(C(C)C)c2c1 (centres undefined),97*,73*,11,84*,1,77*,42,71*,23,5,-3,67*,1,>100
CC(=O)Nc1ccc(Nc2nc(C)c([N+](=O)[O-])c(Nc3ccccc3)n2)cc1,8,-3,20,-8,-3,-5,x,x,x,x,x,x,x,x
O=C(CSCc1ccccc1)N=Nc1c(O)[nH]c2ccccc12,7,3,35,10,-5,1,x,x,x,x,x,x,x,x
